Measurements reported in ChEMBL document CHEMBL5576048, “A Second-Generation Oral SARS-CoV-2 Main Protease Inhibitor Clinical Candidate for the Treatment of COVID-19” (J Med Chem, 2024).
pEC50, pKi: −log10 of the molar value.

How the values were obtained:
[1] = target: Replicase polyprotein 1ab (Severe acute respiratory syndrome coronavirus 2, UniProt P0DTD1); experiment: Inhibition of SARS-Cov-2 MPro assessed as inhibition constant by FRET assay
[2] = test system: SARS-CoV-2; experiment: Antiviral activity against SARS CoV-2 USA_WA1/2020 infected in ACE2 enriched African green monkey Vero E6 cells assessed as reduction in virus-induced cytopathic effect measured after 3 days by celltiter-glo assay; type: functional, organism-based; settings: Severe acute respiratory syndrome coronavirus 2, USA_WA1/2020, Vero C1008, 72 h
[3] = Passive permeability across apical to basolateral side in dog RRCK cells incubated for 30 mins; type: ADME, cell-based, Canis lupus familiaris; settings: mdckii-le, 0.5 h
[4] = Metabolic stability in human liver microsome assessed as apparent intrinsic clearance in presence of NADPH incubated for 40 mins by LS-MS/MS analysis; type: ADME; settings: microsomes
[5] = Lipophilicity, log D of compound at pH 7.4 by shake-flask method; type: physicochemical; settings: buffer
[6] = Clearance in Wistar Hannover rat at 1 mg/kg, iv by LC-MS/MS analysis; type: ADME, organism-based; settings: in vivo
[7] = Volume of distribution at steady state in Wistar Hannover rat at 1 mg/kg, iv by LC-MS/MS analysis; type: ADME, organism-based; settings: in vivo, read-out: Vdss
[8] = Half life in Wistar Hannover rat at 1 mg/kg, iv by LC-MS/MS analysis; type: ADME, organism-based; settings: in vivo
[9] = Renal clerance in Wistar Hannover rat at 1 mg/kg, iv by LC-MS/MS analysis; type: ADME, organism-based; settings: in vivo
[10] = Cmax in Wistar Hannover rat at 10 mg/kg, po administered as crystalline form in 2% Tween 80 (v/v) in 0.5% (w/v) methyl cellulose in water formulation by LC-MS/MS analysis; type: ADME, organism-based; settings: in vivo
Procedure, shortened: (§1)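 Male Wistar–Han rats in the fed state were dosed orally at 10 mg/kg, as amorphous solid in solution or crystalline solid in suspension, in 2% (v/v) Tween 80 in 0.5% (w/v) methyl cellulose in water. Parameters were calculated from plasma concentration–time data; mean and individual values given (n = 2). Oral F is set against a 1 mg/kg i.v. dose.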

[11] = Cmax in Wistar Hannover rat at 10 mg/kg, po administered as ASD form in 2% Tween 80 (v/v) in 0.5% (w/v) methyl cellulose in water formulation by LC-MS/MS analysis; type: ADME, organism-based; settings: in vivo
Procedure, shortened: (§2)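 Parameters come from plasma concentration–time data as mean and individual values (n = 2); exposure for this form was reported as AUC0–∞. Oral F is referenced to a 1 mg/kg i.v. dose.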

[12] = Tmax in Wistar Hannover rat at 10 mg/kg, po administered as crystalline form in 2% Tween 80 (v/v) in 0.5% (w/v) methyl cellulose in water formulation by LC-MS/MS analysis; type: ADME, organism-based; settings: in vivo; procedure, shortened: as §1
[13] = Tmax in Wistar Hannover rat at 10 mg/kg, po administered as ASD form in 2% Tween 80 (v/v) in 0.5% (w/v) methyl cellulose in water formulation by LC-MS/MS analysis; type: ADME, organism-based; settings: in vivo; procedure, shortened: as §2
[14] = AUC (0 to 24 hrs) in Wistar Hannover rat at 1 mg/kg, iv by LC-MS/MS analysis; type: ADME, organism-based; settings: in vivo
[15] = AUC (0 to 24 hrs) in Wistar Hannover rat at 10 mg/kg, po administered as crystalline form in 2% Tween 80 (v/v) in 0.5% (w/v) methyl cellulose in water formulation by LC-MS/MS analysis; type: ADME, organism-based; settings: in vivo; procedure, shortened: as §1
[16] = AUC (0 to 24 hrs) in Wistar Hannover rat at 10 mg/kg, po administered as ASD form in 2% Tween 80 (v/v) in 0.5% (w/v) methyl cellulose in water formulation by LC-MS/MS analysis; type: ADME, organism-based; settings: in vivo
[17] = Oral bioavailability in Wistar Hannover rat at 10 mg/kg administered as crystalline form in 2% Tween 80 (v/v) in 0.5% (w/v) methyl cellulose in water formulation by LC-MS/MS analysis; type: ADME, organism-based; settings: in vivo; procedure, shortened: as §1
[18] = Oral bioavailability in Wistar Hannover rat at 10 mg/kg administered as ASD form in 2% Tween 80 (v/v) in 0.5% (w/v) methyl cellulose in water formulation by LC-MS/MS analysis; type: ADME, organism-based; settings: in vivo; procedure, shortened: as §2
[19] = Cmax in Wistar Hannover rat at 10 mg/kg, po by LC-MS/MS analysis; type: ADME, organism-based; settings: in vivo; procedure, shortened: as §1
[20] = Tmax in Wistar Hannover rat at 10 mg/kg, po by LC-MS/MS analysis; type: ADME, organism-based; settings: in vivo; procedure, shortened: as §1
[21] = AUC (0 to 24 hrs) in Wistar Hannover rat at 10 mg/kg, po by LC-MS/MS analysis; type: ADME, organism-based; settings: in vivo; procedure, shortened: as §1
[22] = Oral bioavailability in Wistar Hannover rat at 10 mg/kg by LC-MS/MS analysis; type: ADME, organism-based; settings: in vivo; procedure, shortened: as §1
[23] = test system: SARS-CoV-2; experiment: Antiviral activity against SARS CoV-2 infected in African green monkey Vero E6 cells; type: functional, organism-based; settings: Severe acute respiratory syndrome coronavirus 2, Vero C1008
[24] = AUC (0 to 24 hrs) in Wistar Hannover rat at 100 mg/kg, po administered as crystalline anhydrous form in 2% (v/v) Tween 80/98% 0.5% (w/v) methyl cellulose in water formulation by LC-MS/MS analysis; type: ADME, organism-based; settings: in vivo
Procedure, shortened: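 Single high oral dose of 100 mg/kg in male Wistar–Han rats in the fed state, given as crystalline suspension in 2% (v/v) Tween 80 in 0.5% (w/v) methylcellulose in water. Parameters were derived from plasma concentration–time data and reported as mean ± S.D. (n = 3) or mean and individual values (n = 2).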

[25] = AUC (0 to 24 hrs) in Wistar Hannover rat at 10 mg/kg, po administered as crystalline MTBE in 10% (v/v) ethanol/10% (v/v) capmul MCM/35% (v/v) PEG400/45% (v/v) Tween 80 formulation by LC-MS/MS analysis; type: ADME, organism-based; settings: in vivo
[26] = AUC (0 to 24 hrs) in Wistar Hannover rat at 100 mg/kg, po administered as crystalline MTBE in 10% (v/v) ethanol/10% (v/v) capmul MCM/35% (v/v) PEG400/45% (v/v) Tween 80 formulation by LC-MS/MS analysis; type: ADME, organism-based; settings: in vivo
[27] = AUC (0 to 24 hrs) in Wistar Hannover rat at 1000 mg/kg, po administered as crystalline MTBE in 10% (v/v) ethanol/10% (v/v) capmul MCM/35% (v/v) PEG400/45% (v/v) Tween 80 formulation by LC-MS/MS analysis; type: ADME, organism-based; settings: in vivo
[28] = in vivo; settings: Wistar Hannover, rat, po, 1000 mg/kg
[29] = in vivo; settings: Wistar Hannover, rat, po, 100 mg/kg
[30] = in vivo; settings: Wistar Hannover, rat, po, 10 mg/kg
[31] = in vivo; settings: Wistar Hannover, rat, po, 100 mg/kg; remark: listed apart in the source
[32] = in vivo; settings: Wistar Hannover, rat, po, 1000 mg/kg; remark: listed apart in the source

Row | SMILES | pKi [1] | pEC50 [2] | permeability [3] | CLH(app) [4] [µL/min/mg] | logD [5] | also measured
1 | COC(=O)N[C@H](C(=O)N1C[C@H](OC(F)F)C[C@H]1C(=O)N[C@H](C#N)C[C@@H]1CCNC1=O)C(C)(C)C | 8.41 | 6.35 | 0.76 10^-6 cm/s | < 7.12 | 0.6 | –
2 | CC(C)(C)[C@H](NC(=O)C(F)(F)F)C(=O)N1C[C@H](OC(F)F)C[C@H]1C(=O)N[C@H](C#N)C[C@@H]1CCNC1=O | 8.55 | 6.71 | 1.25 10^-6 cm/s | < 7.12 | 1.2 | clearance [6]: 33.1 mL/min/kg; Vd [7]: 1.05 L/kg; half-life [8]: 306 min; CL renal [9]: 4.5 mL/min/kg; Cmax [10]: 272 ng/mL; Cmax [11]: 92.8 ng/mL; Tmax [12]: 30 min; Tmax [13]: 45 min; AUC(0-t) [14]: 502 ng·h/mL; AUC(0-t) [15]: 599 ng·h/mL; AUC(0-t) [16]: 212 ng·h/mL; bioavailability [17]: 11.9%; bioavailability [18]: 4.2%
3 | CNC(=O)N[C@H](C(=O)N1C[C@H]2[C@@H]([C@H]1C(=O)N[C@H](C#N)C[C@@H]1CCNC1=O)C2(C)C)C(C)(C)C | – | – | 0.62 10^-6 cm/s | < 7.12 | 0.77 | –
4 | COC(=O)N[C@H](C(=O)N1C[C@H](C(F)(F)F)C[C@H]1C(=O)N[C@H](C#N)C[C@@H]1CCCNC1=O)C(C)C | 8.95 | 7.10 | 0.63 10^-6 cm/s | < 7.12 | 0.7 | clearance [6]: 35.6 mL/min/kg; Vd [7]: 0.55 L/kg; half-life [8]: 114 min; CL renal [9]: 7.6 mL/min/kg; Cmax [19]: 310 ng/mL; Cmax [11]: 177 ng/mL; Tmax [20]: 22.8 min; Tmax [13]: 22.8 min; AUC(0-t) [14]: 467 ng·h/mL; AUC(0-t) [21]: 359 ng·h/mL; AUC(0-t) [16]: 380 ng·h/mL; bioavailability [22]: 7.7%; bioavailability [18]: 8.1%
5 | COC(=O)N[C@H](C(=O)N1C[C@H](C(F)(F)F)C[C@H]1C(=O)N[C@H](C#N)C[C@@H]1CC(O)NC1=O)C(C)(C)C (stereo not given in full) | 7.89 | – | – | – | – | pEC50 [23]: 5.78
6 | COC(=O)N[C@H](C(=O)N1C[C@H](OC(F)(F)F)C[C@H]1C(=O)N[C@H](C#N)C[C@@H]1CCNC1=O)C(C)(C)C | 9.20 | 6.85 | 2.05 10^-6 cm/s | < 7.12 | 1 | clearance [6]: 25.4 mL/min/kg; Vd [7]: 0.87 L/kg; half-life [8]: 360 min; CL renal [9]: 8.1 mL/min/kg; Cmax [19]: 358 ng/mL; Tmax [20]: 15 min; AUC(0-t) [14]: 650 ng·h/mL; AUC(0-t) [21]: 559 ng·h/mL; bioavailability [22]: 8.6%
7 | COC(=O)N[C@H](C(=O)N1C[C@H](C(F)(F)F)C[C@H]1C(=O)N[C@H](C#N)C[C@@H]1CCNC1=O)C(C)C | 7.88 | 6.31 | 0.5 10^-6 cm/s | < 7.12 | 0.9 | –
8 | COC(=O)N[C@H](C(=O)N1C[C@H](C(F)(F)F)C[C@H]1C(=O)N[C@H](C#N)C[C@@H]1CCCNC1=O)C(C)(C)C | 9.77 | 7.34 | 0.4 10^-6 cm/s | 9.5 | 1.2 | –
9 | CC(C)(C)[C@H](NC(=O)C(F)(F)F)C(=O)N1C[C@H](C(F)(F)F)C[C@H]1C(=O)N[C@H](C#N)C[C@@H]1CCNC1=O | 8.35 | 7.18 | 0.71 10^-6 cm/s | 13 | 1.4 | –
10 | COC(=O)N[C@H](C(=O)N1C[C@H]2[C@@H]([C@H]1C(=O)N[C@H](C#N)C[C@@H]1CCNC1=O)C2(C)C)C(C)(C)C | – | – | 0.61 10^-6 cm/s | 8.1 | 1.2 | –
11 | CC(C)(C)[C@H](NC(=O)C(F)(F)F)C(=O)N1C[C@H](OC(F)(F)F)C[C@H]1C(=O)N[C@H](C#N)C[C@@H]1CCNC1=O | 9.15 | 7.09 | 1.12 10^-6 cm/s | < 9.42 | 1.7 | –
12 | CC(C)(C)[C@H](NC(=O)C(F)(F)F)C(=O)N1C[C@H]2[C@@H]([C@H]1C(=O)N[C@H](C#N)C[C@@H]1CCNC1=O)C2(C)C | – | 7.09 | 1.03 10^-6 cm/s | – | 1.9 | AUC(0-t) [24]: 18000 ng·h/mL; AUC(0-t) [25]: 3190 ng·h/mL; AUC(0-t) [26]: 68300 ng·h/mL; AUC(0-t) [27]: 746000 ng·h/mL; Cmax [28]: 88300 ng/mL; Tmax [29]: 84 min; Tmax [30]: 90 min; Tmax [31]: 45 min; Tmax [32]: 60 min
